Measured values reported in ChEMBL document CHEMBL4346731, “Novel meriolin derivatives as rapid apoptosis inducers” (Bioorg Med Chem, 2019).
Activity calls are given as the source filed them. The calls are words filed in the database; no cut-off is given here.

What was measured:
[1] = Antiproliferative activity against human Jurkat J16 cells assessed as reduction in cell viability after 72 hrs by resazurin dye-based spectrophotometric method; type: functional
Procedure, shortened: (§1)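 Cells (DSMZ stock) seeded at 0.5 x 10⁶ cells/mL and exposed to escalating compound concentrations (up to 30 μM) for 24 or 72 h; resazurin 40 μM added for the final 3 h. Resorufin fluorescence read at ex 535/em 590 nm. Viability normalized to 0.1% DMSO controls (100%). IC50 from nonlinear regression; mean of three independent experiments.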

Ramos [2] = assay: Induction of apoptosis in human Ramos cells assessed as caspase-3 activation at 0.1 uM using AcDEVD-AMC as substrate preincubated for up to 8 hrs followed by substrate addition and measured after 60 mins by spectrophotometric method; type: functional, cell-based
Procedure, shortened: (§2)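 Cells in 96-well plates treated for up to 8 h, alongside staurosporine 2.5 μM as positive control. Lysis in caspase buffer (20 mM HEPES, 84 mM KCl, 10 mM MgCl₂, 200 μM EDTA/EGTA, 0.5% NP-40, protease inhibitors), then reaction buffer with Ac-DEVD-AMC added. AMC fluorescence increase followed at 37 °C for at least 60 min.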

Homo sapiens [3] = species: Homo sapiens; assay: Induction of apoptosis in human Jurkat J16 cells assessed as caspase-3 activation at 0.1 uM using AcDEVD-AMC as substrate preincubated for up to 8 hrs followed by substrate addition and measured after 60 mins by spectrophotometric method; type: functional, cell-based; procedure, shortened: as §2
[4] = Antiproliferative activity against human Jurkat J16 cells assessed as reduction in cell viability after 24 hrs by resazurin dye-based spectrophotometric method; type: functional; procedure, shortened: as §1
Ramos [5] = assay: Induction of apoptosis in human Ramos cells assessed as caspase-3 activation at 0.3 uM using AcDEVD-AMC as substrate preincubated for up to 8 hrs followed by substrate addition and measured after 60 mins by spectrophotometric method; type: functional, cell-based; procedure, shortened: as §2
Homo sapiens [6] = species: Homo sapiens; assay: Induction of apoptosis in human Jurkat J16 cells assessed as caspase-3 activation at 0.3 uM using AcDEVD-AMC as substrate preincubated for up to 8 hrs followed by substrate addition and measured after 60 mins by spectrophotometric method; type: functional, cell-based; procedure, shortened: as §2
Ramos [7] = assay: Induction of apoptosis in human Ramos cells assessed as increase in cleaved PARP1 protein expression at 0.1 uM after 2 to 8 hrs by immunoblotting analysis; type: functional, cell-based
Procedure, shortened: (§3)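 Ramos cells exposed to compound for 2-8 h at concentrations chosen from the cytotoxicity data, with or without the pan-caspase inhibitor Q-VD-OPh (10 μM). Cells were harvested, lysed and immunoblotted with mouse anti-PARP1, using GAPDH as loading control. Detection used IRDye800/680 secondary antibodies on an infrared imager.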

Ramos [8] = assay: Antiproliferative activity against human Ramos cells assessed as reduction in cell viability after 72 hrs by resazurin dye-based spectrophotometric method; type: functional; procedure, shortened: as §1
Ramos [9] = assay: Antiproliferative activity against human Ramos cells assessed as reduction in cell viability after 24 hrs by resazurin dye-based spectrophotometric method; type: functional; procedure, shortened: as §1
[10] = biological target: Sphingosine kinase 1 (Homo sapiens) (UniProt Q9NYA1); assay: Inhibition of SK1 (unknown origin) at 10 uM using sphingosine as substrate preincubated for 15 mins followed by substrate addition and measured after 30 mins by fluorescence based assay relative to control
Chain of Sphingosine kinase 1 (Homo sapiens) (Q9NYA1 whole entry): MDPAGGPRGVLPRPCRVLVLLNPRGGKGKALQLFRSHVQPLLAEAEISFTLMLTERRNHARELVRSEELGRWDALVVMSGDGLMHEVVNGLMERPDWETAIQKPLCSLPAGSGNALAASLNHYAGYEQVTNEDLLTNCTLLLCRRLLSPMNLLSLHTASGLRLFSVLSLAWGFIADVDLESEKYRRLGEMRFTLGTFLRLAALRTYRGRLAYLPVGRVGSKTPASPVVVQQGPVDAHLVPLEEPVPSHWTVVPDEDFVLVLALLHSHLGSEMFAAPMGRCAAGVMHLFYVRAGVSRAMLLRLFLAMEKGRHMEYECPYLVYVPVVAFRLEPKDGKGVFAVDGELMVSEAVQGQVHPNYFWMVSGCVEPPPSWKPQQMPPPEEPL
Procedure, shortened: (§4)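 Compound at 10 µM preincubated 15 min with SK1 (0.5 U/mL final) or SK2 (0.1 U/mL final). Sphingosine 5 µM plus ATP added; reaction 30 min (SK1) or 60 min (SK2) at room temperature. Buffer: 50 mM HEPES pH 7.5, 4 mM MgCl₂, 100 µM orthovanadate, 1 mM DTT, 0.01% Brij 35, 2 mM EGTA. Fluorescent detection reagent added for 60 min in the dark. Inhibition = 100 minus blank-corrected relative fluorescence. Triplicates, two independent experiments; mean ± SEM.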

[11] = biological target: T1, Sphingosine kinase 2 (Homo sapiens) (UniProt Q9NRA0); assay: Inhibition of SK2 (unknown origin) at 10 using sphingosine as substrate preincubated for 15 mins followed by substrate addition and measured after 60 mins by fluorescence based assay relative to control; procedure, shortened: as §4
T1 sequence (whole entry): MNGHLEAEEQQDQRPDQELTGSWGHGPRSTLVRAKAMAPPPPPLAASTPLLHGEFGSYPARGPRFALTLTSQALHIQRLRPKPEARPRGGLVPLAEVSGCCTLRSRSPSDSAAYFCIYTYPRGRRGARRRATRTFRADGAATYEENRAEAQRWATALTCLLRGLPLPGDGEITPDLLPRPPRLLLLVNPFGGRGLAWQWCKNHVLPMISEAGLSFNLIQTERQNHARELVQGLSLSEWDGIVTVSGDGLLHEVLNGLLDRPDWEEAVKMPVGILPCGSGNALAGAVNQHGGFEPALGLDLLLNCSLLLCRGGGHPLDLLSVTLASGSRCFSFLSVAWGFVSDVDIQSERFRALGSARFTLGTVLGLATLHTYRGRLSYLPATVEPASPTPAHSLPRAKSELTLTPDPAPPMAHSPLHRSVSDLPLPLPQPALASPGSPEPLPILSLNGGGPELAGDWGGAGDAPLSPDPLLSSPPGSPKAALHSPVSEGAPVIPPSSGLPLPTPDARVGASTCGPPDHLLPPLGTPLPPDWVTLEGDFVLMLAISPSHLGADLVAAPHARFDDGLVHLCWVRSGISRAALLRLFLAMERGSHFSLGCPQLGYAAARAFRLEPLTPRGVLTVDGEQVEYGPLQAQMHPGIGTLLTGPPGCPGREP

Ramos [12] = assay: Induction of apoptosis in human Ramos cells assessed as increase in cleaved PARP1 protein expression at 0.1 uM after 2 to 8 hrs in presence of caspace-inhibitor Q-VD-Oph by immunoblotting analysis; type: functional, cell-based; procedure, shortened: as §3
Ramos [13] = assay: Induction of apoptosis in human Ramos cells assessed as increase in cleaved PARP1 protein expression at 1 uM after 2 to 8 hrs in presence of caspace-inhibitor Q-VD-Oph by immunoblotting analysis; type: functional, cell-based; procedure, shortened: as §3
Homo sapiens [14] = species: Homo sapiens; assay: Induction of apoptosis in human Jurkat J16 cells assessed as caspase-3 activation at 1 uM using AcDEVD-AMC as substrate preincubated for up to 8 hrs followed by substrate addition and measured after 60 mins by spectrophotometric method; type: functional, cell-based; procedure, shortened: as §2
Ramos [15] = assay: Induction of apoptosis in human Ramos cells assessed as increase in cleaved PARP1 protein expression at 1 uM after 2 to 8 hrs by immunoblotting analysis; type: functional, cell-based; procedure, shortened: as §3
Ramos [16] = assay: Induction of apoptosis in human Ramos cells assessed as caspase-3 activation at 1 uM using AcDEVD-AMC as substrate preincubated for up to 8 hrs followed by substrate addition and measured after 60 mins by spectrophotometric method; type: functional, cell-based; procedure, shortened: as §2
Homo sapiens [17] = species: Homo sapiens; assay: Induction of apoptosis in human Jurkat J16 cells assessed as caspase-3 activation at 3 uM using AcDEVD-AMC as substrate preincubated for up to 8 hrs followed by substrate addition and measured after 60 mins by spectrophotometric method; type: functional, cell-based; procedure, shortened: as §2
Ramos [18] = assay: Induction of apoptosis in human Ramos cells assessed as increase in cleaved PARP1 protein expression at 10 uM after 2 to 8 hrs by immunoblotting analysis; type: functional, cell-based; procedure, shortened: as §3
Ramos [19] = assay: Induction of apoptosis in human Ramos cells assessed as caspase-3 activation at 10 uM using AcDEVD-AMC as substrate preincubated for up to 8 hrs followed by substrate addition and measured after 60 mins by spectrophotometric method; type: functional, cell-based; procedure, shortened: as §2
Homo sapiens [20] = species: Homo sapiens; assay: Induction of apoptosis in human Jurkat J16 cells assessed as caspase-3 activation at 10 uM using AcDEVD-AMC as substrate preincubated for up to 8 hrs followed by substrate addition and measured after 60 mins by spectrophotometric method; type: functional, cell-based; procedure, shortened: as §2
Ramos [21] = assay: Induction of apoptosis in human Ramos cells assessed as caspase-3 activation at 3 uM using AcDEVD-AMC as substrate preincubated for up to 8 hrs followed by substrate addition and measured after 60 mins by spectrophotometric method; type: functional, cell-based; procedure, shortened: as §2
Ramos [22] = assay: Induction of apoptosis in human Ramos cells assessed as increase in cleaved PARP1 protein expression at 10 uM after 2 to 8 hrs in presence of caspace-inhibitor Q-VD-Oph by immunoblotting analysis; type: functional, cell-based; procedure, shortened: as §3
Ramos [23] = assay: Induction of apoptosis in human Ramos cells assessed as caspase-3 activation at 2.5 uM using AcDEVD-AMC as substrate preincubated for up to 8 hrs followed by substrate addition and measured after 60 mins by spectrophotometric method; type: functional, cell-based
Procedure, shortened: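 Ramos cells (DSMZ) plated in 96-well plates and treated for up to 8 h. Cells were then lysed in caspase buffer (20 mM HEPES, 84 mM KCl, 10 mM MgCl2, 200 µM EDTA/EGTA, 0.5% NP-40, protease inhibitors). Reaction buffer with Ac-DEVD-AMC was added, and AMC fluorescence increase was read at 37 °C for at least 60 min. Positive control: staurosporine 2.5 µM.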

Row | SMILES | IC50 (Ramos [8]) | IC50 (Ramos [9]) | inhibition [10] | inhibition [11] | IC50 [1] | IC50 [4] | Activity (Ramos [5]) | Activity (Homo sapiens [6]) | Activity (Ramos [13]) | Activity (Homo sapiens [14]) | Activity (Ramos [15]) | Activity (Ramos [16]) | Activity (Homo sapiens [17]) | Activity (Ramos [21]) | also measured
1 | Nc1cc(-c2c[nH]c3ncccc23)cc(N)n1 | 0.07 µM | 0.11 µM | 18% | 87% | 0.06 µM | 0.11 µM | Active | Active |  |  |  |  |  |  | Activity (Ramos [2]): Active; Activity (Homo sapiens [3]): Active; Activity (Ramos [7]): Active; Activity (Ramos [12]): inactive
2 | c1ccc(CNc2ccc(-c3c[nH]c4ncccc34)cn2)cc1 | 0.18 µM | 0.3 µM |  |  | 0.11 µM | 0.24 µM | Active | Active | inactive | Active | Active | Active |  |  | 
3 | COc1cc(-c2c[nH]c3ncccc23)nc(N)n1 | 3.9 µM | 6.04 µM |  |  | 3.08 µM | 5.56 µM |  |  |  |  |  |  | Active | Active | Activity (Ramos [18]): Active; Activity (Ramos [19]): Active; Activity (Homo sapiens [20]): Active; Activity (Ramos [22]): inactive
4 | CN[C@@H]1C[C@H]2O[C@@](C)([C@@H]1OC)n1c3ccccc3c3c4c(c5c6ccccc6n2c5c31)C(=O)NC4 |  |  |  |  |  |  |  |  |  |  |  |  |  |  | Activity (Ramos [23]): Active

Continued, in another order:

Row | IC50 (Ramos [8]) | IC50 (Ramos [9]) | inhibition [10] | inhibition [11] | SMILES | IC50 [1] | IC50 [4] | Activity (Ramos [5]) | Activity (Homo sapiens [6]) | Activity (Ramos [13]) | Activity (Homo sapiens [14]) | Activity (Ramos [15]) | Activity (Ramos [16]) | Activity (Homo sapiens [17]) | Activity (Ramos [21]) | also measured
5 | 3.73 µM | 4.8 µM | 10% | 72% | Nc1nccc(-c2c[nH]c3ncccc23)n1 [MERIOLIN 1] | 2.74 µM | 4.53 µM |  |  |  |  |  |  | Active | Active | Activity (Ramos [18]): Active; Activity (Ramos [19]): Active; Activity (Homo sapiens [20]): Active; Activity (Ramos [22]): inactive
6 | 0.24 µM | 0.37 µM |  |  | Nc1cc(-c2c[nH]c3ncccc23)nc(N)n1 | 0.21 µM | 0.43 µM | Active | Active | inactive | Active | Active | Active |  |  | 
7 | 0.6 µM | 0.97 µM | 10% | 39% | Nc1cc(-c2c[nH]c3ncccc23)ccn1 | 0.48 µM | 0.87 µM |  |  | inactive | Active | Active | Active | Active | Active | 
